Measured values published in ChEMBL document CHEMBL1152580, “Toward establishing structure-activity relationships for oxygenated coumarins as differentiation inducers of promonocytic leukemic cells” (Bioorg Med Chem, 2009).
Active and inactive are the calls of the source. No cut-off for these calls is given here.

How the values were obtained:
U-937 [1] = test: Growth inhibition of human U937 cells assessed as [3H]5-methyl thymidine incorporation after 48 hrs by liquid scintillation counting; format: functional, cell-based
Method in brief: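 Exponentially growing U-937 cells (10⁴ per well in RPMI 1640) exposed to coumarins up to 2.0 mM or 0.0001% (v/v) DMSO for 48 h. 0.5 µCi [³H]5-methyl thymidine added 12 h before the end. Cells harvested, incorporation read by liquid scintillation counting as % of DMSO control. IC50 from sigmoidal dose-response fit; quadruplicate, at least four independent experiments.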

U-937 [2] = test: Induction of human U937 cell differentiation assessed as increase in rhC5a-stimulated intracellular calcium at 25 uM after 2 days; format: functional, cell-based
Method in brief: (§1)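 CD88 read-out as C5a-evoked Ca²⁺ release: U-937 cells (1 × 10⁶/mL) treated 48 h with 5, 25 or 50 µM compound, 400 µM dbcAMP or 0.0001% DMSO. Loaded with 2 µM Fura 2-AM in BSS pH 7.5, 30 min, 37 °C, then 2 × 10⁶ cells/mL. F340/F380 (emission 505 nm) recorded for 8 min at 37 °C with rhC5a or ATP injection. Calibrated with Triton X-100/EGTA; ≥3 experiments.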

U-937 [3] = test: Induction of human U937 cell differentiation assessed as increase in rhC5a-stimulated intracellular calcium at 50 uM after 2 days; format: functional, cell-based; method in brief: as §1
U-937 [4] = test: Induction of human U937 cell differentiation assessed as expression of CD88 receptor at 25 uM after 2 days; format: functional, cell-based; method in brief: as §1
U-937 [5] = test: Induction of human U937 cell differentiation assessed as expression of CD88 receptor at 50 uM after 2 days; format: functional, cell-based; method in brief: as §1
U-937 [6] = test: Induction of human U937 cell differentiation assessed as expression of CD88 receptor at 5 uM after 2 days; format: functional, cell-based; method in brief: as §1
U-937 [7] = test: Growth inhibition of human U937 cells assessed as cell proliferation after 72 hrs; format: functional, cell-based; details: TDE = time-dependent effect
Method in brief: (§2)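 U-937 cells seeded at 10⁵ cells/mL and treated with 25 or 50 µM compound, 400 µM dbcAMP (positive control) or 0.0001% (v/v) DMSO for up to 72 h (sampled at 24, 48, 72 h). Cell number counted on a Coulter Z-1, with density kept ≤1 × 10⁶ cells/mL. Expressed as % of DMSO control; n = 3.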

U-937 [8] = test: Growth inhibition of human U937 cells assessed as proliferation at 50 uM after 72 hrs; format: functional; details: U-937, 72 h, read-out: Activity; method in brief: as §2
U-937 [9] = test: Induction of human U937 cell differentiation assessed as burst oxidative capacity at 25 uM after 72 hrs by NBT reduction assay relative to control; format: functional, cell-based
Method in brief: (§3)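 NBT reduction: U-937 cells (2 × 10⁵/mL) treated 72 h with 25 or 50 µM compound, 1 µM ATRA (positive control) or 0.0001% (v/v) DMSO. Washed, then incubated in RPMI containing 1 mg/mL NBT and 1 µg/mL PMA for 30 min at 37 °C. Formazan dissolved in DMSO, A570 read relative to DMSO control (=1); n = 3.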

U-937 [10] = test: Induction of human U937 cell differentiation assessed as burst oxidative capacity at 50 uM after 72 hrs by NBT reduction assay relative to control; format: functional, cell-based; method in brief: as §3
U-937 [11] = test: Induction of human U937 cell differentiation assessed as expression of CD11b levels at 25 uM after 72 hrs relative to control; format: functional, cell-based
Method in brief: (§4)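 U-937 cells (2 × 10⁵/mL) treated 72 h with 25 or 50 µM compound, 400 µM dbcAMP (positive control) or 0.0001% (v/v) DMSO. Washed in PBS, stained with saturating PE anti-CD11b or isotype control, 4 °C, 30 min. Analysed by flow cytometry, ≥5000 events; CD11b relative to DMSO control (=1); n = 3.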

U-937 [12] = test: Induction of human U937 cell differentiation assessed as expression of CD11b levels at 50 uM after 72 hrs relative to control; format: functional, cell-based; method in brief: as §4
U-937 [13] = test: Cytotoxicity against human U937 cells after 48 hrs by trypan blue assay; format: functional; details: U-937, 48 h
Method in brief: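 U-937 cells in exponential growth seeded at 10⁵ cells/mL RPMI 1640, exposed to coumarin 0.15 µM to 2.0 mM or 0.0001% (v/v) DMSO vehicle for 48 h at 5% CO₂. Viable cells counted by trypan blue exclusion (0.4%, 5 min) in a hemocytometer. CC50 from sigmoidal dose-response fit; quadruplicate, at least four independent experiments.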

| IC50 (U-937 [1]) | SMILES | CC50 (U-937 [13]) | also measured |
| --- | --- | --- | --- |
| 25.3 µM | COC(C)(C)C(O)COc1c2c(cc3oc(=O)ccc13)OCO2 (configuration not stated) | 365 µM | Activity (U-937 [2]): Active; Activity (U-937 [3]): Active; Activity (U-937 [4]): Agonist; Activity (U-937 [5]): Active; Activity (U-937 [6]): inactive; growth inhibition (GI) (U-937 [7]): tde; growth at 50 µM (U-937 [8]): 62.5%; Activity (U-937 [9]): Active; Activity (U-937 [10]): Active; Activity (U-937 [11]): inactive; Activity (U-937 [12]): inactive |
| > 400 µM | CC1(C)OC1COc1c2c(cc3oc(=O)ccc13)OCO2 (configuration not stated) | 899 µM | – |
| 3.5 µM | CC(C)=CCOc1c2c(cc3oc(=O)ccc13)OCO2 | 266 µM | – |
| > 400 µM | COc1c2c(c(OC)c3oc(=O)ccc13)OCO2 | > 2000 µM | – |
| > 400 µM | COc1c2c(cc3ccc(=O)oc13)OCO2 | > 2000 µM | – |
| > 400 µM | O=c1ccc2ccc3c(c2o1)OCO3 | > 2000 µM | – |
| > 400 µM | O=c1ccc2c(Br)c3c(cc2o1)OCO3 | > 2000 µM | – |
| > 400 µM | O=c1ccc2ccccc2o1 [COUMARIN] | > 2000 µM | – |
| 177 µM | COc1cc(OC)c2ccc(=O)oc2c1OCC=C(C)C [ARTANIN] | 535 µM | – |
| > 400 µM | COc1cc(OC)c2ccc(=O)oc2c1OC | > 2000 µM | – |
| 192 µM | CC(C)(O)C(O)COc1c2c(cc3oc(=O)ccc13)OCO2 (configuration not stated) | 420 µM | Activity (U-937 [3]): Active; Activity (U-937 [5]): Active; Activity (U-937 [6]): inactive; growth inhibition (GI) (U-937 [7]): tde; growth at 50 µM (U-937 [8]): 38%; Activity (U-937 [9]): Active; Activity (U-937 [12]): inactive |
| > 400 µM | COc1cc2oc(=O)ccc2c(OC)c1O [FRAXINOL] | > 2000 µM | – |
| > 400 µM | COc1cc(OC)c2ccc(=O)oc2c1O [LEPTODACTYLONE] | > 2000 µM | – |
| 2.2 µM | COc1c2c(cc3oc(=O)ccc13)OCO2 | 252 µM | – |
| > 400 µM | O=c1ccc2cc3c(cc2o1)OCO3 [AYAPIN] | > 2000 µM | – |
| 227 µM | CC(C)(Cl)C(O)COc1c2c(cc3oc(=O)ccc13)OCO2 (configuration not stated) | 567 µM | – |
| > 400 µM | O=c1ccc2c(F)c3c(cc2o1)OCO3 | > 2000 µM | – |
| > 400 µM | C=C(C)C(O)COc1cc2oc(=O)ccc2cc1OC (configuration not stated) | 704 µM | – |
| > 400 µM | COc1cc2ccc(=O)oc2cc1OCC=C(C)C [PRENYLETIN 6-METHYL ETHER] | 799 µM | – |
| 255 µM | O=c1ccc2c(O)c3c(cc2o1)OCO3 | > 2000 µM | – |
| 182 µM | COc1cc2oc(=O)ccc2c(OC)c1OC [5,6,7-TRIMETHOXYCOUMARIN] | 790 µM | – |
| > 400 µM | CC(C)=CCOc1cc2oc(=O)ccc2cc1O [PRENYLETIN] | 820 µM | – |
